In the library only some 2.5% were active in any assay of this set; here they are far more common.
UHRF1 binding = human UHRF1 methylated DNA binding inhibitors. Q96T88. AID 687016. inhibition, % at 4.4 µM. UHRF1 binding to methylated oligo, TR-FRET. 0.75% of 370,000 active;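 note: UHRF1 SRA domain binding a hemimethylated CpG hairpin DNA probe; 0% = median of test compound wells and 100% = reference inhibitor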
MBD2 inh = inhibitors of human MBD2 binding to methylated oligonucleotide | Q9UBB5 | TR-FRET | inhibition, % at 4.4 µM | 0.31% of 370,000 active | AID 686964; in the data active = inhibition above about 13%
HCV NS3 hel inh = blocks Hepatitis C virus NS3 helicase unwinding. inhibition, % at 10.9 µM. 0.56% of 290,000 active. NS3 helicase DNA unwinding, Cy5 molecular beacon fluorescence;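 active = inhibition above the mean of all tested compounds plus 3 SD, set per campaign, cut at about 35% in these data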;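 note: 0% = DMSO wells and 100% = thioflavine S control wells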
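Assay system: hepatitis C virus NS3 helicase domain fragment enzyme. Also added: annealed dual-labelled DNA beacon duplex, ATP-started. Timing: 1 h reaction at 25 °C, ATP-initiated. Technique: Cy5 fluorescence at 0 and 60 min, beacon hairpin quenching. Evaluation: % inhibition of unwinding. Replication: one well per compound.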
SUMO1 PPI mod = alters human SUMO1 binding to SIM partners | SUMO1 binding to a labelled peptide, TR-FRET, 1 h | P63165 | inhibition, % at 20 µM | 0.33% of 360,000 active; in the data active = inhibition above about 37%
Target sequence (P63165 whole entry, looked up): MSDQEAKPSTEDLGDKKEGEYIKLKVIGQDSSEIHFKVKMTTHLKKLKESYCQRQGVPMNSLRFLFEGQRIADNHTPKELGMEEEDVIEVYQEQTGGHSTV
DSG3 Ab inh = human desmoglein-3 autoantibody binding inhibition; binding (percent of control), % at 10 µM; DSG3-coupled beads, scFv-anti-DSG3-GFP binding, flow cytometry; stronger effect = lower value; 0.48% of 310,000 active; P32926;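 active = binding more than 3 SD below its plate's average and above zero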;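 note: hits lower antibody fragment binding to DSG3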
DNMT1 inh = DNMT1 (human) enzyme inhibition; P26358; inhibition (reported as % activation of signal), % at 10 µM; 0.83% of 360,000 active; DNMT1 molecular beacon, Hinp1I cleavage, fluorescence; in the data active = inhibition above about 50%
UHRF1 DNA bind = counter-screen for MBD2 inhibitors: human UHRF1 methylated DNA binding inhibitors; shares compounds with MBD2 inh; UHRF1 binding to methylated oligonucleotide, TR-FRET; inhibition, % at 4.4 µM; 25% of 1,000 active; AID 720530;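 note: UHRF1 SRA domain binding a labeled hemimethylated CpG hairpin DNA; 0% = vehicle only and 100% = reference inhibitor with vehicle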
MBD2 confirm = confirmation of human MBD2-DBD methylated oligonucleotide binding inhibitors; shares compounds with MBD2 inh; inhibition, % at 4.4 µM; 26% of 1,000 active; AID 720531; TR-FRET MBD2-DBD binding to methylated oligonucleotide; in the data active = inhibition above about 14%
The depositor's hits bear a star. Cut-off read from the data, not from the text of the source, unless noted: active = inhibition above about 21%; inactive = the rest.

`CC(=O)N1Cc2cnnn2-c2ccccc2C1(C#N)Cc1ccccc1` (stereo unspecified) gave UHRF1 binding -1, MBD2 inh 29*, SUMO1 PPI mod 3, DSG3 Ab inh 94, DNMT1 inh 2, UHRF1 DNA bind 7 and MBD2 confirm 5.
O=C(c1ccc(Cl)cc1)C1CCCN(Cc2cccc3cnccc23)C1 (stereo unspecified) was read as UHRF1 binding -2, MBD2 inh 0, HCV NS3 hel inh -7, SUMO1 PPI mod -5, DSG3 Ab inh 122 and DNMT1 inh -5.
For O=C1CN=C(c2ccccc2)c2cc(Br)ccc2N1Cc1cc(=O)n2ccccc2n1 the results were UHRF1 binding -2, MBD2 inh 2, HCV NS3 hel inh -3, SUMO1 PPI mod -9, DSG3 Ab inh 125 and DNMT1 inh -3.
`NCC(O)c1cc(O)c(O)cc1F` (stereo unspecified) gave UHRF1 binding 27*, MBD2 inh 14*, SUMO1 PPI mod 35, DNMT1 inh 11, UHRF1 DNA bind 14 and MBD2 confirm 4.
For c1ccc(-c2cc(-c3ccccc3)[n+](-c3ccccc3)c(-c3ccccc3)c2)cc1 the results were UHRF1 binding 2, MBD2 inh 13*, HCV NS3 hel inh -47, SUMO1 PPI mod -13, DSG3 Ab inh 97, DNMT1 inh 0, UHRF1 DNA bind 13 and MBD2 confirm 40*.
Screening C=C1C/C(=C/C)C(=O)O[C@@H]2CCN3CC=C(COC(=O)[C@]1(C)O)[C@H]23 returned UHRF1 binding -2, MBD2 inh 3, HCV NS3 hel inh -5, SUMO1 PPI mod 1, DSG3 Ab inh 93 and DNMT1 inh 2.
`C[n+]1c(-c2ccccc2)c2cc(N)ccc2c2ccc(N)cc21` gave UHRF1 binding 62*, MBD2 inh 55*, HCV NS3 hel inh 34, SUMO1 PPI mod 46*, DSG3 Ab inh 80, DNMT1 inh 61*, UHRF1 DNA bind 77* and MBD2 confirm 86*.
`NN=C1C(Cl)=C(Cl)C(Cl)=C1Cl` gave UHRF1 binding 40*, MBD2 inh 13, SUMO1 PPI mod 12, DSG3 Ab inh 108 and DNMT1 inh 108*.
For CC(Cc1ccccc1)NC(=O)CN1CCCC1=O (stereo unspecified) the results were UHRF1 binding -4, MBD2 inh 2, HCV NS3 hel inh 0, SUMO1 PPI mod -1, DSG3 Ab inh 102 and DNMT1 inh 7.
`O=c1[nH]c(O)c(C=Nc2ccccc2Oc2ccccc2)c(=O)[nH]1` gave UHRF1 binding -1, MBD2 inh 5, HCV NS3 hel inh -1, SUMO1 PPI mod -4, DSG3 Ab inh 108 and DNMT1 inh 10.
`CCC(=O)OC(Cc1ccccc1)(c1ccccc1)[C@H](C)CN(C)C` (stereo partly specified) gave UHRF1 binding 0, MBD2 inh 0, SUMO1 PPI mod 0, DSG3 Ab inh 98 and DNMT1 inh 5.
Screening NS(=O)(=O)c1ccc(-c2ccc(C=C3C(=O)NC(=O)NC3=O)o2)cc1 returned UHRF1 binding -2, MBD2 inh -7, HCV NS3 hel inh 26, SUMO1 PPI mod -15, DSG3 Ab inh 96 and DNMT1 inh 9.
O=C(c1ccc(Cl)cc1)C1CCCN(Cc2ccc3ncccc3c2)C1 (stereo unspecified) was read as UHRF1 binding 25*, MBD2 inh 15*, HCV NS3 hel inh -4, SUMO1 PPI mod 1, DSG3 Ab inh 97, DNMT1 inh 1, UHRF1 DNA bind 8 and MBD2 confirm 2.
For CCN(CC)c1ccc(/C=C2/C(=O)NC(=O)N(CC3CCCO3)C2=O)cc1 (stereo unspecified) the results were UHRF1 binding -6, MBD2 inh 2, HCV NS3 hel inh 3, SUMO1 PPI mod -10, DSG3 Ab inh 133 and DNMT1 inh -4.
Screening O=C(O)Cn1cc(/C=C2\C(=O)NC(=O)N(Cc3ccco3)C2=O)c2ccccc21 returned UHRF1 binding 85*, MBD2 inh 25*, HCV NS3 hel inh -1, SUMO1 PPI mod 27, DSG3 Ab inh 94, DNMT1 inh 90*, UHRF1 DNA bind 56* and MBD2 confirm 18*.
`CCCCSP1(=S)NCCCO1` (stereo unspecified) gave UHRF1 binding -6, MBD2 inh 38*, HCV NS3 hel inh -11, SUMO1 PPI mod 1, DSG3 Ab inh 107, DNMT1 inh -1, UHRF1 DNA bind 5 and MBD2 confirm 1.

Screening data (PubChem BioAssay)
